Bioassay records deposited in PubChem by several laboratories.
An excerpt weighted towards active compounds, which were near 9.6% of everything screened.
Lmaj promast: reduces viability of Leishmania major promastigotes | resazurin fluorescence viability | inhibition, % at 10 µM | 200,000 tested, 9% active | AID 1063; in the data active = inhibition above about 50%;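 also: promastigotes grown with compound for 44 hours at 28 °C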
BaF3 parental: counter-screen for JAK2V617F inhibitors: parental Ba/F3 viability inhibitors | CellTiter-Glo ATP luminescence | 220,000 tested, 1.1% active | AID 1486 | inhibition, % at 5.6 µM;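 active = inhibition above a per-campaign cutoff, the mean inhibition of all tested compounds plus 3 SD, cut at about 27% in these data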
Ba/F3 V617F tox: loss of viability in JAK2V617F-driven Ba/F3 cells. Ba/F3 EpoR-JAK2V617F viability, ATP luminescence. AID 1446. 220,000 tested, 1.1% active. inhibition, % at 5.6 µM;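 active = inhibition above the campaign mean plus 3 SD over all tested compounds, cut at about 24% in these data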;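 also: cytokine-independent growth of Ba/F3 cells driven by EpoR plus mutant JAK2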
b-catenin transl: beta-catenin nuclear translocation modulation | HeLa beta-catenin nuclear translocation, immunofluorescence imaging | nuclear translocation activity, % at 5 µM | 190,000 tested, 0.3% active;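 active = nuclear translocation activity above 50% at 5 µM, with a well cell count of 50 or more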;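 also: per-cell ratio of nuclear to cytoplasmic median beta-catenin stain intensity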
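Read-out: Nuclear/cytoplasmic beta-catenin signal ratio, % activation | Assay system: Human HeLa cell line | Times: 24 h compound exposure at 37°C, 5% CO2 | Signal: Fluorescence imaging of beta-catenin antibody stain plus DAPI | Dosing: 5 µM primary, 0.02–20 µM confirmation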
APP transl inh: APP translation inhibition. AID 1285. SH-SY5Y APP 5'UTR-luciferase reporter, luminescence. inhibition, % at 2 µM. 190,000 tested, 0.82% active;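 active = inhibition above a set limit, derived from the sample mean plus 3 SD, cut at about 45% in these data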
MT stabilize HCS: microtubule stabilizers in HeLa cells. AID 2205. 200,000 tested, 0.83% active. HeLa tubulin immunostaining HCS, 24 h; share of cells brighter than vehicle mean+2SD. % tubulin-high responders, % at 10 µM;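 active = plate Z-score above 3 for both tubulin-high and condensed-nucleus cell shares, with cell loss under 80%, at 10 µM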;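 also: anti alpha tubulin signal scored within the nucleus-defined area of each cell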
A number is an active result; i = inactive; nt = not tested or not shown.

SMILES | Lmaj promast | BaF3 parental | Ba/F3 V617F tox | b-catenin transl | APP transl inh | MT stabilize HCS
CCN1CCN(Cc2cc(Br)ccc2O)CC1 | 85 | i | i | i | i | i
Oc1ccc(Br)cc1CN1CCN(c2ccccc2)CC1 | i | i | i | i | i | i
CN1CCN(Cc2ccccc2Sc2ccccc2)CC1 | 100 | i | i | i | i | i
CCOC(=O)C(O)(c1ccc(N(C)C(=O)c2ccc(Cl)c(Cl)c2)cc1)C(F)(F)F (stereo not given) | 97 | i | i | i | i | i
COc1ccc(Br)cc1CN1CCN(CCO)CC1 | i | i | i | i | i | i
Oc1c(Cl)cc(Cl)cc1CN1CCN(Cc2ccccc2)CC1 | i | i | i | i | i | i
CC(C)C12CN3CC(C(C)C)(CN(C1)C3c1cccnc1)C2=O (stereo not given) | i | i | i | i | i | i
CC(=O)NC(Cc1ccc(N(CCCl)CCCl)cc1)C(=O)NC(C(=O)O)C(C)C (stereo not given) | i | i | i | i | i | i
Cc1cc(C)nc(-n2c(C)nc3cc(Cl)ccc3c2=O)c1 | i | i | i | nt | i | i
CNP(=O)(Oc1ccccc1)OC12CC3CC(CC(C3)C1)C2 (stereo not given) | i | i | i | i | i | i
CCc1ccc(CN2CCN(C(=O)Cc3ccccc3)CC2)cc1 | i | i | i | i | i | i
CC(C)OC(=O)c1c(N)n(Cc2ccco2)c2nc3ccccc3nc12 | 56 | i | i | nt | i | i
O=C1NC(=O)C(CCc2ccncc2)(Cc2cccc(Cl)c2Cl)C(=O)N1c1ccc(Br)cc1 (stereo not given) | 92 | i | i | 95 | i | 19
COCCCNC(=O)c1c(NC(=O)c2ccco2)n(Cc2ccccc2)c2nc3ccccc3nc12 | 97 | i | i | i | i | i
COCCOC(=O)c1c(N)n(Cc2ccco2)c2nc3ccccc3nc12 | i | i | i | i | i | i
CCN1CCN(Cc2cc(Br)cc(Br)c2O)CC1 | 73 | i | i | i | i | i
CN1C(=O)C(Cc2ccc3c(c2)OCO3)C(=O)N(C)C1=O | i | i | i | i | i | i
Cc1cc([N+](=O)[O-])c2ccccc2[n+]1[O-] | nt | 106 | 100 | i | nt | nt
O=C1NC(=O)C(CCc2ccccn2)(Cc2ccc3c(c2)OCO3)C(=O)N1CCc1ccccc1 (stereo not given) | 98 | i | i | i | i | i
O=C1C(=O)c2ccccc2-c2ccccc21 | 100 | 102 | 100 | i | 58 | i
COCCNC(=O)c1c(NC(=O)c2ccc(Br)o2)n(Cc2ccccc2)c2nc3ccccc3nc12 | i | i | i | i | i | i
COc1ccc(Cn2c(N)c(C(=O)NCc3ccco3)c3nc4ccccc4nc32)cc1OC | 59 | i | i | i | i | i
CCOC(=O)CC(NC(=O)C(Cc1ccc(N(CCCl)CCCl)cc1)NC(C)=O)C(=O)OCC (stereo not given) | i | i | i | i | 86 | i
COc1ccc(CCNC(C)CCc2ccc(OC)cc2)cc1 (stereo not given) | 93 | i | i | nt | i | i
CCOC(=O)C1=C(C)OC(N)=C(C(=O)OCC)C12C(=O)Nc1ccc(Br)cc12 (stereo not given) | 51 | i | i | i | i | i
SMILES | Lmaj promast | BaF3 parental | Ba/F3 V617F tox | b-catenin transl | APP transl inh | MT stabilize HCS
COC(=O)C(O)(c1ccc(NC(=S)NC(=O)c2ccccc2)cc1)C(F)(F)F (stereo not given) | i | i | i | i | i | i
O=C1CC(c2ccccc2)CC(O)=C1C=NCCN1CCN(C(=O)Cc2ccccc2)CC1 (stereo not given) | i | 28 | i | nt | i | i
O=C1c2ccccc2C(=O)N1Cc1nc2ccccc2c(=O)n1-c1ccc(Br)cn1 | i | i | i | i | i | i
COc1cccc(CCNCc2ccc(SC)cc2)c1 | 51 | i | i | nt | i | i
COc1cc(Br)cc(CN2CCN(C)CC2)c1O | 76 | i | i | i | i | i
CCOC(=O)N(C)c1ccc(C(O)(C(=O)OC)C(F)(F)F)cc1 (stereo not given) | 93 | i | i | i | i | i
COC(=O)C(O)(c1ccc(N(C)C(=O)c2cccs2)cc1)C(F)(F)F (stereo not given) | 97 | i | i | i | i | i
CCc1ccc(CN2CCN(Cc3cc(Br)ccc3O)CC2)cc1 | 81 | i | i | i | i | i
COC(=O)C(O)(c1ccc(N(C)C(=O)c2ccc(Cl)c(Cl)c2)cc1)C(F)(F)F (stereo not given) | 64 | i | i | i | i | i
O=c1c2ccccc2[nH]c(=S)n1-c1ccc2c(c1)OCCO2 | nt | i | i | i | nt | nt
O=C(Nc1c(F)cc(F)cc1F)c1cccn(Cc2ccccc2)c1=O | i | i | i | i | i | i
COc1ccc(CCNCc2ccc(OC)c(OC)c2OC)cc1 | i | i | i | nt | i | i
CN(C)c1ccc(/C=C/[N+](=O)[O-])cc1 | i | i | i | i | i | i
O=C(O)C1C2CC3CC(C2)CC1(n1ncc(N2CCC4(CC2)OCCO4)c(Cl)c1=O)C3 (stereo not given) | nt | i | i | i | nt | nt
CN(C)c1ccc(C(=O)c2ccc(N(C)C)cc2)cc1 | i | i | i | nt | nt | 46
COC(=O)c1c(C)[nH]c(C(=O)C(C)[N+]23CCN(CC2)CC3)c1C (stereo not given) | i | i | i | i | i | i
CC1(C)C2CC=C(CN3CCC(O)CC3)C1C2 (stereo not given) | 64 | i | i | i | i | i
COc1ccc(CCNCc2ccncc2)cc1 | 90 | i | i | i | i | i
COc1ccc(C(=O)O/N=C(/C(N)=O)P(=O)(OC(C)C)OC(C)C)cc1 | nt | i | i | i | nt | nt
CCCCCn1c(=O)c(C(=O)Nc2ccccc2S(N)(=O)=O)c(O)c2ccccc21 | 96 | i | i | i | i | i
COc1ccc(CCNC(=O)COC(=O)Cc2ccccc2)cc1 | i | i | i | i | i | i
C=CCN1C(=O)/C(=C/c2cc(C)n(-c3cccnc3)c2C)C(=O)NC1=S | 99 | i | i | nt | i | i
CCOP(=O)(OCC)C(NC(=O)c1cccc2ccccc12)C(Cl)(Cl)Cl (stereo not given) | i | i | i | i | i | i
CCCC1COC(Cn2cncn2)(c2ccc(Cl)cc2Cl)O1 (stereo not given) | 92 | i | i | i | i | i
Fc1ccc(CNCCc2ccccc2)cc1 | i | i | i | i | i | i
CC(C)CNC(=O)c1c(N)n(Cc2ccc3c(c2)OCO3)c2nc3ccccc3nc12 | 68 | i | i | i | i | i
Cc1cc([N+](=O)[O-])c(Cl)cc1NC(=O)C(C)C | 58 | i | i | i | i | i
CCN(CC)c1ccc(CN(C)CCc2ccc(OC)c(OC)c2)cc1 | 63 | i | i | i | i | i
Nc1c(C(=O)NCc2ccco2)c2nc3ccccc3nc2n1CCN1CCCCC1 | 64 | i | i | nt | i | i
CSc1ccc(CNC(C)C(O)c2ccccc2)cc1 (stereo not given) | 84 | i | i | i | i | i
